# TRPC4 act: activators of mouse TRPC4 channel, primary screen, Fluo4 calcium, HEK293 TRPC4beta/mu-opioid cells. Short transient receptor potential channel 4 (Mus musculus), Q9QUQ5. Fluo4 calcium fluorescence; hits give high values. B-score at 10 µM. 310,000 compounds, 0.49% hits;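 active means B-score above 5 SD of library B-scores, and initial fluorescence ratio not above library mean plus 5 SD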;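 further: positive B-score marks a calcium rise read as TRPC4 activation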
# Target sequence (Q9QUQ5 whole entry, looked up): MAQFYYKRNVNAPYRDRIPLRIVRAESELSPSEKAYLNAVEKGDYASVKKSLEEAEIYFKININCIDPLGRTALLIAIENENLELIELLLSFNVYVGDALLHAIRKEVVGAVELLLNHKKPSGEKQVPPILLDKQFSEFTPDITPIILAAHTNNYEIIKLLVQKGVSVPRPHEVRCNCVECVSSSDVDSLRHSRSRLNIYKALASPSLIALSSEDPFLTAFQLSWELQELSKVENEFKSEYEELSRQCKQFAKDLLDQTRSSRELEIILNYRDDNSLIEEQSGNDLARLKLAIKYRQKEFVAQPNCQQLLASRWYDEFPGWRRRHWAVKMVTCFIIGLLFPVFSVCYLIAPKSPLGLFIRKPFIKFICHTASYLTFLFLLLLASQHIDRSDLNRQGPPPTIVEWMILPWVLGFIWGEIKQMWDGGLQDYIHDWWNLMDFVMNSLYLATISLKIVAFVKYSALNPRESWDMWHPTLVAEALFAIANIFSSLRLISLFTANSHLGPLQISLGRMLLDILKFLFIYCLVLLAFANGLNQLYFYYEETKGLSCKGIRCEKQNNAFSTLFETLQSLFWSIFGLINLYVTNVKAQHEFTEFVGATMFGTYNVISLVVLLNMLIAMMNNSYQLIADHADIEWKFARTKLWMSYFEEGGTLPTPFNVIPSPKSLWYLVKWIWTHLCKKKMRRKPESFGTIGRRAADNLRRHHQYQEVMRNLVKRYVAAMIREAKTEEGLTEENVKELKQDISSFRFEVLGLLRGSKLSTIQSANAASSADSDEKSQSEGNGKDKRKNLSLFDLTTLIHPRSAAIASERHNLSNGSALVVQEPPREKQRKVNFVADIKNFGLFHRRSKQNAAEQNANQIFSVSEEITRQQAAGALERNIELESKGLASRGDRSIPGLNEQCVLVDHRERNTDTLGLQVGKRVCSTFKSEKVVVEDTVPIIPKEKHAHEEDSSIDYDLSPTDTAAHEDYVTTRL
#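 Material: HEK293 stable line with TRPC4beta plus mu-opioid receptor; technique: Fluo4 calcium-sensitive dye fluorescence, kinetic, 1 Hz baseline; timing: Fluo4 dye loading 45 min at room temperature, 110 s recording; controls: assay buffer as low control, maximal DAMGO as high control; read-out: integrated baseline-normalised fluorescence ratio, converted to per-well B score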
# TRPC6 inh: mouse TRPC6 channel inhibitors, primary screen, cell-based, HEK293, membrane potential dye; ACh-evoked depolarization; hits give low values; AID 2553, 2010; 310,000 compounds, 1.1% hits; B-score at 10 µM; Short transient receptor potential channel 6 (Mus musculus), Q61143;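 active means B-score under library mean minus 3 SD, initial fluorescence not abnormally high, positive integrated signal ratio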;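 further: B-score derived from integrated fluorescence ratio over the kinetic read; more negative B-score means stronger inhibition of depolarization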
# TRPC4 inh: inhibitors of mouse TRPC4 channel, primary screen, Fluo4 calcium, HEK293 TRPC4beta/mu-opioid cells; Short transient receptor potential channel 4 (Mus musculus), Q9QUQ5; DAMGO-evoked Fluo4 calcium flux; hits give low values; B-score at 10 µM; 300,000 compounds, 0.39% hits;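 active means B-score over 3 SD under the library average, no early fluorescence shift, positive overall ratio signal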
#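 Material: HEK293 cells with stable TRPC4beta plus mu-opioid receptor expression / Probe or stimulus: DAMGO in two steps, submaximal then maximal / Compound: single concentration per test compound / Technique: kinetic Fluo4 fluorescence imaging of calcium influx / Read-out: per-well B score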
# TRPC6 activator: mouse TRPC6 channel activators, primary screen, cell-based, HEK293, membrane potential dye. B-score at 10 µM. 310,000 compounds, 0.13% hits. HEK293-TRPC6 membrane potential dye fluorescence; hits give high values. Short transient receptor potential channel 6 (Mus musculus), Q61143;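 active means B-score of the integrated fluorescence ratio above library mean plus 3 SD, and starting fluorescence ratio within library mean plus 5 SD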;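 further: higher score means more depolarization so channel activation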
# TRPC4 potent: positive allosteric modulators of TRPC4, primary screen, cell-based, mouse TRPC4beta, HEK293 mu-opioid, Fluo-4 calcium; B-score at 10 µM; AID 2227, 2009; Short transient receptor potential channel 4 (Mus musculus), Q9QUQ5; 310,000 compounds, 0.42% hits; DAMGO EC20, Fluo-4 Ca2+ flux; hits give high values;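 active means B-score of calcium response area above 5 SD of library B-scores, with initial fluorescence ratio within 5 SD of library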;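 further: B-score of integrated fluorescence ratio over time as area under calcium response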
# TRPC4 sel inh 2: second check of whether TRPC6 inhibitors also affect mouse TRPC4; shares compounds with TRPC6 inh; AID 2776; HEK293 TRPC4/MOR, membrane potential dye fluorescence; channel activated by saturating DAMGO dose; 920 compounds, 42% hits; inhibition, % at 10 µM;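 active means compounds whose fluorescence signal differed from control wells by over 3 SD, either direction, in both duplicate plates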
# TRPC4 spec: mouse TRPC4 modulation by TRPC6 hits, confirmation, selectivity assay for TRPC6 inhibitor project, cell-based, HEK293 TRPC4/mu-opioid, membrane potential dye. shares compounds with TRPC6 inh. membrane potential fluorescence. activity change, negative = inhibition, % at 10 µM. 920 compounds, 61% hits;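 active means rise or fall in signal beyond 3 SD of buffer-only wells in both replicate plates, either sign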;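 further: integrated kinetic ratio of fluorescence range over baseline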
# HEK293 MPD ctr 2-1: nonspecific membrane potential effects, parental HEK293, confirmation, counter-screen for TRPC6 inhibitor project, cell-based, second counter screen; shares compounds with TRPC6 inh; parental HEK293 membrane potential dye fluorescence; maximal acetylcholine challenge after compound addition; signal change vs control, % at 10 µM; 920 compounds, 31% hits;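 active means membrane potential signal moving either way by over 3 SD of the maximum-effect control, in both duplicate plates, meaning non-specific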
# HEK293 MPD ctr-1: membrane potential modulation in parental HEK293, confirmation, counter-screen for TRPC6 inhibitor project, cell-based | shares compounds with TRPC6 inh | parental HEK293 membrane potential dye fluorescence | membrane potential signal change, % at 10 µM | 920 compounds, 60% hits;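 active means membrane potential signal shifting up or down by more than 3 SD of buffer-only wells, on both duplicate plates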
# HEK293 MPD ctr-2: parental HEK293 membrane potential modulation, confirmation, counter-screen for TRPC6 modulator project, cell-based. shares compounds with TRPC6 inh. membrane potential dye fluorescence. membrane potential signal change, % at 10 µM. 2,400 compounds, 51% hits. AID 488924, 2010;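 active means membrane potential signal moves up or down beyond 5 SD from buffer-only wells, on both duplicate plates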
# HEK293 MPD ctr 2-2: parental HEK293 nonspecific activity of TRPC6 modulators, second screen | AID 488926 | membrane potential dye fluorescence; after compound, maximal acetylcholine stimulation | 2,400 compounds, 14% hits | inhibition, % at 10 µM | shares compounds with TRPC6 inh;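 active means membrane potential signal drops by more than 5 SD from the mean control signal, in both duplicate plates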;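 further: plate controls were acetylcholine ECmax control wells for no effect and buffer only wells for full effect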
# TRPC4/MOR mod: TRPC4 modulation by TRPC6 hit compounds, confirmation, selectivity assay for TRPC6 modulator project, cell-based, HEK293 TRPC4/mu-opioid, membrane potential dye, mouse; percent change from control (negative = decrease, positive = increase), % at 10 µM; AID 488927, 2010; 2,400 compounds, 69% hits; shares compounds with TRPC6 inh; membrane potential fluorescence;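 active means membrane potential signal moved up or down beyond 5 SD of buffer control wells, in both duplicate plates, actives on both sides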;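 further: plate controls were assay buffer wells for no effect and DAMGO maximal-effect wells for full effect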
# TRPC4/MOR inh 2: mouse TRPC4 off-target activity of TRPC6 modulators, second screen; HEK293 TRPC4/mu-opioid, membrane potential dye fluorescence; stimulated with maximal-effect DAMGO; 2,400 compounds, 55% hits; AID 488928; shares compounds with TRPC6 inh; inhibition, % at 10 µM;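 active means drop in membrane potential signal beyond 5 SD of the control wells in both duplicate plates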;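 further: TRPC4 counter screen for TRPC6 hits run under conditions tuned for TRPC6 not TRPC4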
# TRPC6 inh conf: mouse TRPC6 channel inhibitors, confirmation, HEK293 cells, membrane potential dye, duplicate | shares compounds with TRPC6 inh | ACh-evoked depolarization | inhibition, % at 10 µM | 3,300 compounds, 43% hits;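 active means fluorescence ratio falls more than 5 SD below the full-stimulation control mean, in both duplicate runs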;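 further: integrated fluorescence ratio of peak minus minimum over baseline after agonist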
# TRPC6 act conf: mouse TRPC6 channel activators, confirmation, HEK293 cells, membrane potential dye, duplicate; HEK293-TRPC6 membrane potential dye fluorescence, FDSS; 2,800 compounds, 11% hits; activation, % at 10 µM; shares compounds with TRPC6 inh;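 active means ratio signal rise beyond 5 SD above unstimulated control wells' mean, seen in both duplicate runs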;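 further: plate controls were buffer EC0 wells for no effect and acetylcholine ECmax response for full effect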
# * marks the source's active call; other numbers are inactive results; i = inactive; x = not tested or not shown. The list is not random: actives were taken first. Their share in the collection is about 2.3%.
SMILES,TRPC4 act,TRPC6 inh,TRPC4 inh,TRPC6 activator,TRPC4 potent,HEK293 MPD ctr-2,HEK293 MPD ctr 2-2,TRPC4/MOR mod,TRPC4/MOR inh 2,TRPC6 inh conf,TRPC6 act conf,others
CC(Nc1nc(N2CCN(S(C)(=O)=O)CC2)nc2ccccc12)c1ccccc1 (configuration not stated),i,-6*,i,i,i,-158%*,i,-26%*,52%*,i,i,
Cc1ccc(CNC(=O)c2cc3c(=O)n(C)c4ccccc4c3n2C)cc1,i,i,i,i,i,x,x,x,x,x,x,
CCc1cc(=O)oc2c(C)c(OCC(=O)NC3CC(C)(C)NC(C)(C)C3)ccc12,i,-5.7*,i,i,i,-150%*,i,-31%*,36%*,38%*,i,
COc1cccc2cc(C(=O)NCCc3ccccc3)oc12,i,-6.2*,i,i,i,90%*,i,16%*,i,i,x,
COc1ccc2nc(C)cc(N3CCN(c4ccccc4)CC3)c2c1,i,-5.1*,i,i,i,-174%*,i,-41%*,68%*,i,i,
CCCCCC(=O)Nc1cc(S(=O)(=O)N2CCOCC2)ccc1N1CCCCC1,i,i,i,i,i,x,x,x,x,x,x,
CCOc1ccc2nc(C)cc(Nc3ccc4c(c3)OCCO4)c2c1,i,-9.8*,i,i,i,x,x,x,x,i,i,TRPC4 sel inh 2=i;TRPC4 spec=-13%*;HEK293 MPD ctr 2-1=i;HEK293 MPD ctr-1=-178%*
CN(CCOC(=O)C1c2ccccc2Oc2ccccc21)C(C)(C)C,i,-10*,i,i,i,x,x,x,x,68%*,x,TRPC4 sel inh 2=i;TRPC4 spec=15%*;HEK293 MPD ctr 2-1=24%*;HEK293 MPD ctr-1=11%*
CCCCNC(=O)CCC(=O)Nc1ccc2nc(N3CCOCC3)cc(C)c2c1,i,i,i,i,i,x,x,x,x,x,x,
